The text below walks through data of ChEMBL document CHEMBL1125486, “Inhibitors of blood platelet cAMP phosphodiesterase. 3. 1,3-Dihydro-2H-imidazo[4,5-b]quinolin-2-one derivatives with enhanced aqueous solubility” (J Med Chem, 1992).

Values after ≈ are worked out from the molar mass of the structure shown.

For series [1], the target named is Phosphodiesterase 3 (Homo sapiens, UniProt Q14432+Q13370). The experiment in a line: Inhibition of human platelet c-AMP phosphodiesterase PDE 3.
The species named for series [2] is Homo sapiens. The experiment in a line: Inhibition of ADP-induced aggregation of human platelets. The format is functional.
Series [3] in a line: Aqueous solubility. The format is physicochemical. The conditions noted are these: water; read-out: S. An outline of the steps:
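Water (0.5 mL) added to 10 mg compound at room temperature, diluted up to […] unless dissolution occurred.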

Usually IC50 stands for the midpoint of a concentration-inhibition curve. A higher IC50 goes with weaker potency in that assay. In general, EC50 refers to the concentration at which the effect is half-maximal. In series [1], `CCOC(=O)CN1CCN(C(=O)CCCOc2ccc3[nH]c4nc(O)nc-4cc3c2)CC1` showed a concentration for half-maximal inhibition (IC50) of 2 nM. This compound also had an EC50 in series [2] of 2440 nM. The solubility in series [3] is above 10000 µg/mL.
On to `O=C(CCCOc1ccc2[nH]c3nc(O)nc-3cc2c1)N1CCN(CC2CCCC2)CC1`, for which the half-inhibitory concentration (IC50) in series [1] is 0.5 nM. Moreover, it took 1300 nM to reach a half-maximal effect in series [2] (EC50). The solubility in series [3] is above 10000 µg/mL.
`O=C(CCCCOc1ccc2[nH]c3nc(O)nc-3cc2c1)N1CCN(Cc2ccccc2)CC1` came in with an IC50 in series [1] of 0.08 nM. In series [2], this compound registered a half-maximal effective concentration (EC50) of 47 nM. For the same compound, the solubility in series [3] was above 10000 µg/mL.
On the same counts, the results for `O=C(CCCOc1ccc2[nH]c3nc(O)nc-3cc2c1)N1CCN(CCc2ccccc2C(F)(F)F)CC1` are 0.3 nM, 110 nM and below 10000 µg/mL.
`O=C(CCCOc1ccc2[nH]c3nc(O)nc-3cc2c1)N1CCN(C2CCCCCC2)CC1` had an IC50 in series [1] of 0.9 nM. It took 750 nM to reach a half-maximal effect in series [2] (EC50). The solubility in series [3] was above 10000 µg/mL.
Turning to `O=C(CCCOc1ccc2[nH]c3nc(O)nc-3cc2c1)N1CCN(CCC2CCCCC2)CC1`, in series [1], the IC50 amounted to 0.2 nM. The compound also displayed an EC50 in series [2] of 54 nM. Further, the solubility in series [3] is below 10000 µg/mL.
`CN(C(=O)C1CCN(c2ccc3[nH]c4nc(O)nc-4cc3c2)CC1)C1CCCCC1` yielded a half-maximal effective concentration (EC50) in series [2] above 37000 nM. Also, in series [3], the solubility is below 10000 µg/mL.
For the compound `O=C(c1ccccc1)N1CCN(c2ccc3[nH]c4nc(O)nc-4cc3c2)CC1`, the IC50 in series [1] is on record as 600 nM. In series [2], this compound returned a concentration giving a half-maximal response (EC50) of 6820 nM. Moreover, the solubility in series [3] is below 10000 µg/mL.
The like results for `O=C(CCCOc1ccc2[nH]c3nc(O)nc-3cc2c1)N1CCN(CC2CCCCO2)CC1` (configuration not stated) were, in that order, 0.7 nM, 2020 nM and above 10000 µg/mL.
In turn, `CCCC(CCC)CN1CCN(C(=O)CCCOc2ccc3[nH]c4nc(O)nc-4cc3c2)CC1` yielded an IC50 in series [1] of 0.4 nM. The EC50 in series [2] worked out at 680 nM. In addition, the solubility in series [3] is below 10000 µg/mL.
`O=C(O)C1CCN(c2ccc3[nH]c4nc(O)nc-4cc3c2)CC1` displayed an IC50 in series [1] of 20 nM. Besides, the EC50 in series [2] amounted to 30200 nM. In series [3], the solubility was below 10000 µg/mL.
`Cn1c(O)nc2nc3ccc(OCCCC(=O)N4CCN(CC5CCCCC5)CC4)cc3cc21`: the concentration for half-maximal inhibition (IC50) in series [1] was found to be 80 nM. For the same compound, the EC50 in series [2] is above 58100 nM. Also, the solubility in series [3] was above 10000 µg/mL.
Compound `O=C(CCCOc1ccc2[nH]c3nc(O)nc-3cc2c1)N1CCN(c2cccc(C(F)(F)F)c2)CC1` returned an IC50 in series [1] of 0.6 nM. Also, in series [2], the EC50 came to 720 nM. Further, in series [3], the solubility was below 10000 µg/mL.
`O=C(CCCOc1ccc2[nH]c3nc(O)nc-3cc2c1)NC1CCN(Cc2ccccc2)CC1` came in with an IC50 in series [1] of 0.7 nM. Further, the response in series [2] was half-maximal at 3700 nM (EC50). Further, the solubility in series [3] is above 20000 µg/mL.
Take `O=C(CCCOc1ccc2[nH]c3nc(O)nc-3cc2c1)N1CCN(Cc2ccc(C(F)(F)F)cc2)CC1`: in series [1], the IC50 was 0.4 nM. The compound further had an EC50 in series [2] of 2110 nM. The solubility in series [3] is below 10000 µg/mL.
Regarding `O=C(CCCOc1ccc2[nH]c3nc(O)nc-3cc2c1)N1CCNCC1`, the half-maximal inhibitory concentration (IC50) in series [1] was found to be 40 nM. In series [2], this compound yielded an EC50 of 53700 nM. The solubility in series [3] was above 10000 µg/mL.
In series [1], `O=C(CCCOc1ccc2[nH]c3nc(O)nc-3cc2c1)N1CCC(N2CCCCC2)CC1` yielded a half-inhibitory concentration (IC50) of 5 nM. This compound gave an EC50 in series [2] of 11400 nM. In addition, the solubility in series [3] is above 10000 µg/mL.
Turning to `COC(=O)C1CCN(c2ccc3[nH]c4nc(O)nc-4cc3c2)CC1`, the response in series [2] was half-maximal at 280 nM (EC50). Further, the solubility in series [3] is below 10000 µg/mL.
On the same counts, the results for `COc1ccc(C(=O)N2CCN(c3ccc4[nH]c5nc(O)nc-5cc4c3)CC2)cc1OC` are 37900 nM and below 10000 µg/mL.
For the compound `O=C(CCCOc1ccc2[nH]c3nc(O)nc-3cc2c1)N1CCN(Cc2ccc(Cl)cc2)CC1`, in series [1], the IC50 is recorded as 2 nM. This compound also came in with an EC50 in series [2] of 170 nM. The solubility in series [3] was below 10000 µg/mL.
Take `O=C(CCCOc1ccc2[nH]c3nc(O)nc-3cc2c1)N1CCN(CCc2ccccc2)CC1`: the IC50 in series [1] is given as 2 nM. Besides, the EC50 in series [2] is 190 nM. The solubility in series [3] is below 10000 µg/mL.
Consider `O=C(CCCOc1ccc2[nH]c3nc(O)nc-3cc2c1)N1CCN(c2ccccc2)CC1`, for which the IC50 in series [1] was 2 nM. The EC50 in series [2] came to 50 nM. In addition, the solubility in series [3] was below 10000 µg/mL.
Compound `CC(C)CN1CCN(C(=O)CCCOc2ccc3[nH]c4nc(O)nc-4cc3c2)CC1` had an IC50 in series [1] of 1 nM. In addition, it took 2430 nM to reach a half-maximal effect in series [2] (EC50). The solubility in series [3] is above 10000 µg/mL.
On the same counts, the results for `CN(CCc1ccccn1)C(=O)CCCOc1ccc2[nH]c3nc(O)nc-3cc2c1` are 4.5 nM, 12400 nM and above 10000 µg/mL.
On the same counts, the results for `COc1ccc(CN2CCN(C(=O)CCCOc3ccc4[nH]c5nc(O)nc-5cc4c3)CC2)cc1` are 3 nM, 520 nM and above 10000 µg/mL.
For the compound `Oc1nc2cc3cc(N4CCOCC4)ccc3[nH]c-2n1`, in series [1], the IC50 came to 20 nM. Further, the EC50 in series [2] was 250 nM. Further, in series [3], the solubility was below 10000 µg/mL.
Compound `COCCN1CCN(C(=O)CCCOc2ccc3[nH]c4nc(O)nc-4cc3c2)CC1` came in with an IC50 in series [1] of 7 nM. The compound also came in with an EC50 in series [2] of 20800 nM. Further, in series [3], the solubility was above 10000 µg/mL.
`O=C(CCCOc1ccc2[nH]c3nc(O)nc-3cc2c1)N1CCN(Cc2cccc(C(F)(F)F)c2)CC1` registered an IC50 in series [1] of 9 nM. In series [2], this compound registered an EC50 of 920 nM. The solubility in series [3] stood at 2000 µg/mL (≈ 3.89 mM).
`Oc1nc2cc3cc(N4CCCC4)ccc3[nH]c-2n1`: the concentration giving a half-maximal response (EC50) in series [2] was determined as 2030 nM. The solubility in series [3] was below 10000 µg/mL.
As for `O=C(CCCOc1ccc2[nH]c3nc(O)nc-3cc2c1)N1CCN(C(c2ccc(F)cc2)c2ccc(F)cc2)CC1`, the 50% inhibitory concentration (IC50) in series [1] is on record as 0.3 nM. In series [2], this compound yielded an EC50 of 130 nM. Further, the solubility in series [3] was below 10000 µg/mL.
For the compound `O=C(CCCOc1ccc2[nH]c3nc(O)nc-3cc2c1)N1CCN(Cc2ccc(F)cc2)CC1`, the IC50 in series [1] was 2 nM. In series [2], the EC50 was 530 nM. Further, in series [3], the solubility is above 10000 µg/mL.
`CCOC(=O)N1CCN(c2ccc3[nH]c4nc(O)nc-4cc3c2)CC1` registered a half-inhibitory concentration (IC50) in series [1] of 700 nM. For the same compound, a half-maximal effect in series [2] (EC50) was put at 3520 nM. Besides, in series [3], the solubility was below 10000 µg/mL.
The compound `O=C1CN2Cc3cc(OCCCC(=O)N4CCN(CC5CCCCC5)CC4)ccc3N=C2N1` came in with an IC50 in series [1] of 6 nM. The concentration giving a half-maximal response (EC50) in series [2] stood at 7230 nM. Further, the solubility in series [3] was above 5000 µg/mL.
With `O=C1CN2Cc3cc(OCCCC(=O)N4CCN(Cc5ccccc5)CC4)ccc3N=C2N1`, the concentration for half-maximal inhibition (IC50) in series [1] came to 8 nM. In series [2], this compound had a half-maximal effective concentration (EC50) of 4150 nM. Moreover, in series [3], the solubility is above 5000 µg/mL.
As for `O=C(CCCOc1ccc2[nH]c3nc(O)nc-3cc2c1)N1CCN(Cc2ccc3c(c2)OCO3)CC1`, the concentration for half-maximal inhibition (IC50) in series [1] was 0.9 nM. In series [2], this compound returned an EC50 of 330 nM. Also, in series [3], the solubility is 10000 µg/mL (≈ 20.4 mM).
In the case of `CCC(CC)CN1CCN(C(=O)CCCOc2ccc3[nH]c4nc(O)nc-4cc3c2)CC1`, the concentration for half-maximal inhibition (IC50) in series [1] worked out at 1 nM. In series [2], this compound came in with an EC50 of 430 nM. In addition, the solubility in series [3] was above 10000 µg/mL.
For the compound `O=C(CCCOc1ccc2[nH]c3nc(O)nc-3cc2c1)N1CCN(C(c2ccccc2)c2ccccc2)CC1`, the IC50 in series [1] is given as 3 nM. Also, in series [2], the EC50 turned out to be 62 nM. The solubility in series [3] was below 10000 µg/mL.
